In the library only some 1.8% were active in any assay of this set; here they are far more common.
Platelet DG rel – inhibitors of platelet dense granule secretion, primary screen, cell-based, MLPCN, human platelets | human platelet-rich plasma, SFLLRN dense granule ATP release, luminescence | inhibition, %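 (compounds screened at 7.5 µM in platelet-rich plasma)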 | 300,000 compounds, 0.22% hits | AID 1663, 2009;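 active = mean replicate score, as percent of positive control, at or above 50; inconclusive = mean below 50 but at least one replicate at or above 50; inactive = mean and every replicate below 50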
Rce1 inhib – yeast Rce1p protease inhibitors, primary screen, biochemical, fluorescence, cell-free homogeneous. CAAX prenyl protease 2 (Saccharomyces cerevisiae (strain ATCC 204508 / S288c)), Q03530. yeast membranes, quenched prenylated peptide cleavage fluorescence. calls only. 290,000 compounds, 0.27% hits;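 active = fall in fluorescence gain of 50% or more versus controls, with final raw signal at or below 3038400; inconclusive = same 50% fall but final raw signal above 3038400; inactive = fall in fluorescence gain under 50%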;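 also: plate controls were neutral control wells for no effect and wells lacking membranes for full effect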
Runt-CBFb FRET – inhibitors of RUNX1 Runt–CBFb binding, primary screen, biochemical, FRET, Cerulean-Runt, Venus-CBFb, uHTS. Runt-related transcription factor 1 (Homo sapiens) + Core-binding factor subunit beta …. inhibition, % at 20 µM. Cerulean-Runt/Venus-CBFb FRET ratio 530/480, 1 h. 220,000 compounds, 0.46% hits;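 active = inhibition over about 50% at 20 µM in the single-dose screen, limit read from the data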;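 also: 0% = DMSO wells and 100% = excess unlabeled CBFb competitor control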
Target sequence (Q01196 whole entry, looked up): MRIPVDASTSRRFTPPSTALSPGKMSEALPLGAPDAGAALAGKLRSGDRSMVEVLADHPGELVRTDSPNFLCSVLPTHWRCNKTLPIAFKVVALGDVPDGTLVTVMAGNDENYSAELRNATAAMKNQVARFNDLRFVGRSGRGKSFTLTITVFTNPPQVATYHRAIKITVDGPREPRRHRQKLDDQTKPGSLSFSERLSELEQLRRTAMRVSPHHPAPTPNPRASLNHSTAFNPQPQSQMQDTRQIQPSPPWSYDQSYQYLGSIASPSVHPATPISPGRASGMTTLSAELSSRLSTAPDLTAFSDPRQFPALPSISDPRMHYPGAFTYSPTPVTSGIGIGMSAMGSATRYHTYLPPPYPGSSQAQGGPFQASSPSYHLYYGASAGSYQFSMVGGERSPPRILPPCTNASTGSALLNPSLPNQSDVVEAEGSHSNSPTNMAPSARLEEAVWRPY
Target sequence (Q13951 whole entry, looked up): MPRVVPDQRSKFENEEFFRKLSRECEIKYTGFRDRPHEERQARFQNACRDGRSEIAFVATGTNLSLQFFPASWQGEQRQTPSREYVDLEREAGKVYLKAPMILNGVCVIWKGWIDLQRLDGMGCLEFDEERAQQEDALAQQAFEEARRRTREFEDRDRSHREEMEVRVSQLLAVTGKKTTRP
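Buffer or medium: Tris pH 7.5 buffer with BSA. Assay system: Cerulean-labeled Runt domain protein. Amount: each fluorescent fusion protein 100 nM. Read-out basis: loss of energy transfer signal. Incubation: 1 h compound exposure, room temperature. Probe or stimulus: Venus-CBFb binding partner, 100 nM. Detection: FRET, excitation 422 nm, emission at 530 and 480 nm.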
Runt-SMMHC FRET – inhibitors of RUNX1 Runt–CBFb-SMMHC binding, primary screen, biochemical, FRET, Cerulean-Runt, Venus-CBFb-SMMHC, uHTS | 220,000 compounds, 0.74% hits | Runt-related transcription factor 1 (Homo sapiens) + Core-binding factor subunit beta … | inhibition, % at 20 µM | Cerulean-Runt/Venus-CBFb-SMMHC FRET ratio 530/480, 1 h | AID 1434, 2008;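 active = mean inhibition across duplicate retests at 20 µM reaching about 50%, limit read from the data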;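 also: 0% = DMSO wells and 100% = wells with excess untagged CBFb-SMMHC; inhibitors lower the FRET ratio by blocking Runt binding to CBFb-SMMHC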
RanGTP-Impb inh – inhibitors of RanGTP-importin-beta interaction, primary screen, biochemical, FRET, CFP-Ran, YFP-importin-beta, homogeneous. Ran GTPase (GTP-bound) - importin-beta complex. cell-free CFP-Ran/YFP-importin-beta FRET ratio. inhibition, % (test concentration not listed). 300,000 compounds, 1.1% hits;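 active = more than half of the replicate wells show a fall in the fluorescence ratio signal beyond about 16%, limit read from the data, passing the limit was not always enough; inconclusive = exactly half of the replicate wells pass the set limit; inactive = fewer than half of replicates pass the limit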;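 also: 0% = DMSO wells and 100% = Ran loaded with GDP instead of GTP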
Runt-CBFb TRFRET – inhibitors of RUNX1 Runt–CBFb binding, biochemical, TR-FRET; shares compounds with Runt-CBFb FRET; TR-FRET RUNX1 Runt domain-CBFb binding; inhibition, % at 20 µM; 480 compounds, 20% hits; in the data active = inhibition above about 40%
Active calls of the source: *; i = inactive; ? = inconclusive; · = no result shown.

SMILES	Platelet DG rel	Rce1 inhib	Runt-CBFb FRET	Runt-SMMHC FRET	RanGTP-Impb inh	Runt-CBFb TRFRET
CN(C)c1cccc(C(=O)OCc2cc(=O)oc3cc(O)ccc23)c1	3	i	85*	81*	?	52*
CC(C)(C)C(=O)CSc1ncccn1	2	·	58*	42	5	70*
CO[C@H]1O[C@H](C)[C@@H](O)C[C@H]1NC(=O)OCc1ccccc1	8	i	·	·	-4	·
O=C(Nc1ccc(Cl)c(Cl)c1)Nc1ccccn1	0	i	·	·	-4	·
NS(=O)(=O)c1ccc(NC(=S)NC2CCCC2)cc1	7	i	55*	31	2	-16
CCOC(=O)C1CCN(c2nc3ccccc3nc2C(C#N)C(=O)OCCOC)CC1 (stereo not given)	-1	i	1	6	?	·
COC(=O)CCNS(=O)(=O)c1ccc2ccccc2c1	-5	i	-1	-1	-2	·
COc1ccccc1NC(=O)c1cc(-c2cc(OC)c(OC)c(OC)c2)nc2ccccc12	-4	i	·	·	0	·
CCOc1ccc(NC(=O)CN(C)C(=O)CSCc2ccc(C)cc2)cc1OCC	·	i	·	·	-2	·
Cc1cnn(CCC(=O)NNC(=S)NCC(C)C)c1	1	i	1	6	-2	·
CC(=O)Oc1ccc2ccc(=O)oc2c1	1	i	51*	85*	13	39
CC(C)CCNC(=S)Nc1ccccn1	-9	i	14	33	0	·
O=C(NC1CCCCCC1)c1ccc[nH]c1=S	1	i	54*	60*	1	-36
Cc1cc(C)nc(Sc2ncnc(N)c2[N+](=O)[O-])n1	1	i	58*	14	-1	23
CC(=O)OCCN1C(=O)c2cccc3cc([N+](=O)[O-])cc(c23)C1=O	-4	i	·	·	4	·
CC(C)C(OC(=O)CN1C(=O)c2ccccc2C1=O)C(=O)NC1CCCC1 (stereo not given)	11	i	·	·	4	·
CN(C)c1oc(/C=C/c2ccccc2)nc1C#N	0	i	63*	122*	11	-34
O=C(c1ccccc1)c1ccccc1N1C(=O)C=CC1=O	25	·	64*	70*	1	14
CCN(/N=C/c1ccc(Cl)cc1)c1cc(=O)n(C)c(=O)[nH]1	2	i	4	8	4	·
Nc1cccnc1Sc1ccc([N+](=O)[O-])cn1	9	i	54*	60	2	-5
NC(=O)CSc1ccc(-c2ccc(F)cc2)nn1	0	i	1	4	2	·
Cc1ccsc1C(=O)Nc1nnc(-c2ccco2)o1	0	i	6	2	1	·
C/C(=N\OC(=O)C1CC1)C1CC1c1ccc(F)cc1 (stereo not given)	-5	i	1	2	0	·
COc1ccc(NC(=O)CCNS(=O)(=O)c2cc(Br)ccc2Br)cc1S(N)(=O)=O	-1	i	·	·	1	·
CCNC(=O)CCSc1nc(C)cc(C)n1	-3	i	50*	36	4	16
SMILES	Platelet DG rel	Rce1 inhib	Runt-CBFb FRET	Runt-SMMHC FRET	RanGTP-Impb inh	Runt-CBFb TRFRET
CC(NC(=O)OC(C)(C)C)C(=O)Oc1ccc2ccc(=O)oc2c1 (stereo not given)	·	·	68*	113*	·	36
Cc1ncoc1C(=O)Nc1ncc([N+](=O)[O-])s1	20	i	64*	27	1	20
COCCSc1ccccc1C(=O)Nc1cc(C)ccn1	1	i	1	-1	-5	·
O=[N+]([O-])c1cc(C(F)(F)F)ccc1NCC1CCCO1 (stereo not given)	4	i	·	·	-6	·
O=c1[nH]c(=S)[nH]c2nc(-c3ccccc3)cnc12	-7	i	·	·	3	·
O=C(NCc1ccc(F)cc1)c1noc2c1CCCC2	-3	i	54*	-1	-3	4
CCN(CC)c1ccc2cc(C(=O)Nc3cccnc3N3CCOCC3)c(=O)oc2c1	·	·	59*	79*	·	17
CCOC(=O)N1CCC(NC(=O)c2ccc3c(c2)N(C)CCS3)CC1	·	·	67*	·	·	50*
Cc1c(Nc2c3ccccc3nc3ccccc23)c(=O)n(-c2ccccc2)n1C	1	i	114*	29	56*	-4
CC1CCN(CC(=O)c2cccs2)CC1	1	i	-2	-2	-2	·
O=C1CC(c2ccco2)CC(O)=C1C=NCCO (stereo not given)	·	i	81*	-5	1	21
COc1ccc(-n2nnnc2Sc2ccc(S(=O)(=O)N3CCOCC3)cn2)cc1	-5	i	57*	35	1	-39
Cc1cccn2c(=O)c3cc(C#N)c(=N)n(Cc4ccncc4)c3nc12	7	i	70*	130*	74*	-4
O=C(O)c1cc(Cl)ccc1-c1ccc(/C=C/c2cc(C(F)(F)F)[nH]c(=O)n2)o1	-1	i	52*	92*	-378	29
CC(C)C[C@H](NC(=O)OC(C)(C)C)c1n[nH]c(=S)n1N	0	i	6	5	11	·
COC(=O)c1ccc(C(=O)OC)c(NC(=S)N2CCCCC2C)c1 (stereo not given)	-8	i	72*	87*	?	67*
O=C(Nc1ccc(Cl)c(-c2nc3ccccc3[nH]2)c1)c1ccc2c(c1)OCO2	5	i	65*	-5	0	-121
N#CC1=C(N)C2=C(N3CCCCC3)CCCC2C1(C#N)C#N (stereo not given)	4	i	-14	-37	-19	·
Cc1cc(C)nc(SCNC(=O)c2ccc(F)cc2)n1	-2	i	53*	17	1	8
CCn1c(CNC(=O)c2ccccc2Br)nnc1SCC(=O)Nc1nncs1	-4	i	·	·	?	·
Cc1nn(C)c(Sc2ccccc2N)c1[N+](=O)[O-]	3	i	55*	51	-1	14
COc1ccc(NC2CCCN(C(=O)CN3CCOC3=O)C2)cc1 (stereo not given)	8	i	·	·	-2	·
O=C(CCc1ccc(S(=O)(=O)N2CCOCC2)cc1)Nc1ccc2c(c1)OCCO2	3	i	0	-3	4	·
CC1=C(C(=O)OCCNC(=O)c2ccccc2O)C(c2ccccc2[N+](=O)[O-])C(C(=O)OCC2CCCO2)=C(C)N1 (stereo not given)	-16	i	-2	0	6	·
Cc1cccc(C)c1NC(=O)/C(C#N)=C/c1cccs1	4	i	-1	0	1	·
